In the library only some 3.2% were active in any assay of this set; here they are far more common.
Ecoli rRNA inh – reduced GFP signal of wild-type E. coli, primary screen, bacterial rRNA inhibitor project, GFP/RFP fluorescence, OD600, single point; E. coli WT GFP vs humanized-ribosome RFP mutants, 24 h; stronger effect = lower value; DMSO median 0, no signal -100; GFP signal change (wild-type ribosome), % (concentration not given with the values); actives 1.6% (n = 350,000); AID 720706, 2013;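 active = significant combined selectivity score with lowered wild-type GFP, culture density cut under 30%, mutant RFP and density less affected; inactive = any of these conditions unmet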
Cneo AK release – Cryptococcus neoformans cell lysis inducers, primary screen, AK release luminescence, single concentration. C. neoformans lysis, adenylate kinase release luminescence, 4 h; normalised: neutral wells 0, clomiphene wells 100. lysis activity, % at 15 µM. actives 0.2% (n = 360,000). AID 651654, 2012;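 active = mean lysis activity across replicates of at least 80%, whatever share of replicates individually reach that level; inactive = mean lysis activity below 80%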
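read-out = cell lysis signal | test system = log-phase Cryptococcus neoformans yeast cells | input = cells at 5 × 10^6 per mL | medium = fresh YPD growth medium | signal = luminescent adenylate kinase detection reagent | timing = 4 h at 37 °C static, read 1 h later | dosing = single dose | controls = Clomiphene as positive lysis control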
S100A4 MyoIIA – inhibitors of S100A4-myosin IIA peptide binding, primary screen, biochemical, fluorescence polarization, TAMRA-MyoIIA peptide | Protein S100-A4 (Homo sapiens), P26447 | inhibition, % at 10.7 µM | actives 0.14% (n = 360,000);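 active = mean inhibition of at least 70% across replicates, with every replicate also reaching that level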
Target sequence (P26447 whole entry, looked up): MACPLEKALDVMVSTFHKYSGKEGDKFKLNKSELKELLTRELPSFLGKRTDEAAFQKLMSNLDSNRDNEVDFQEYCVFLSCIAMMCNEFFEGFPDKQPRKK
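Assay system: human S100A4 monomer with TAMRA-labelled myosin IIA peptide / Buffer or medium: Calcium-containing HEPES buffer, pH 7.2 / Reagent: TAMRA-labelled myosin IIA heavy-chain peptide probe, 5 nM / Compound: one dose per compound / Timing: polarization read 5 min after assay mix addition, stable 5–60 min / Benchmarks: neutral control DMSO, positive control TFP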
DENV2 CPE – inhibitors of DENV2 cytopathic effect, primary screen, cell-based, plate reader, single concentration. DENV2-infected cells, cytopathic effect rescue. actives 1.7% (n = 350,000). CPE inhibition, % at 9.99 µM; in the data active = CPE inhibition above about 20%, passing the limit was not always enough; tested in BHK-21 cells;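 also: 0% = median of neutral control wells and 100% = median of positive control wells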
PfHsp90 yeast 2 – growth inhibition of PfHsp90-expressing yeast, primary screen, antimalarial PfHsp90 inhibitor project, S. cerevisiae, BacTiter-Glo luminescence, single point, set 2; inhibition, % at 9.4 µM; actives 0.32% (n = 310,000); AID 504621, 2011; BacTiter-Glo ATP, 48 h; yeast lacking PDR1 and PDR3 efflux regulators;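 active = every replicate shows inhibition above about 80%, whatever the replicate mean, limit read from the data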;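 also: 0% = DMSO neutral controls and 100% = 20 µM radicicol positive controls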
MLL AF4-AF9 inh – inhibitors of AF4 peptide binding to AF9, primary screen, biochemical, AlphaScreen, biotin-AF4 peptide, FLAG-AF9, single point | actives 0.47% (n = 350,000) | Protein AF-9 (Homo sapiens), P42568 | inhibition, % at 10 µM;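 active = every replicate reaching a set inhibition limit, whatever the replicate mean, cut at about 25% in these data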;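 also: 0% = plate neutral control median and 100% = total signal loss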
Target sequence (P42568 whole entry, looked up): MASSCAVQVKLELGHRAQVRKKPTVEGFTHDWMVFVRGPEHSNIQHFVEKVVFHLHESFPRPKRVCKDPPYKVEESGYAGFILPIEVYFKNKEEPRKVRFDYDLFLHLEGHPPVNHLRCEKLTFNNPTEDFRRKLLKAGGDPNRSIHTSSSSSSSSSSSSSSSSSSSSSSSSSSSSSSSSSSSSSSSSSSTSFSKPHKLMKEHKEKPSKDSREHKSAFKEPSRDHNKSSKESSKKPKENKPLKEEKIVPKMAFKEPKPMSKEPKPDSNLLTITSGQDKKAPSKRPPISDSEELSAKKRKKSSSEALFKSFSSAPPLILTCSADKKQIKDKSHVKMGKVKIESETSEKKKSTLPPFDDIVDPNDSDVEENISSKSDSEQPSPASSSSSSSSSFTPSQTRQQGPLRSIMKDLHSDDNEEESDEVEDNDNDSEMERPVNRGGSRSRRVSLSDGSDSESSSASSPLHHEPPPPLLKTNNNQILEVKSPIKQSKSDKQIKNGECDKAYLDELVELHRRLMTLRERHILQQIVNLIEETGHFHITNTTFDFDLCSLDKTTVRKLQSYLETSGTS
Starred values were filed as active, the others as inactive; ? = inconclusive; · = not tested or not shown; ! = not confirmed by another sample.

SMILES | Ecoli rRNA inh | Cneo AK release | S100A4 MyoIIA | DENV2 CPE | PfHsp90 yeast 2 | MLL AF4-AF9 inh
CCc1nnc(NC(=O)c2ccc(F)c(S(=O)(=O)N3CCCCC3)c2)s1 | -3.1 | -1.7 | -3.0 | 68.6* | -16.8 | -2.7
O=C(C[C@H]1C[C@H]2c3cc(NC(=O)Nc4ccccc4F)ccc3O[C@H]2[C@H](CO)O1)NC1CCCC1 | 2.3 | -0.8 | 6.6 | 20.2* | · | -16.5
CC(=O)N1CC2(C1)[C@@H](c1ccc(-c3ccc(C#N)cc3)cc1)[C@@H](CO)N2CCC(F)(F)F | -5.0 | · | 7.5 | -10.9 | · | -0.3
CN1C(=O)c2cc(NC(=O)Nc3ccccc3)ccc2OC[C@@H]2O[C@@H](CC(=O)O)CC[C@@H]21 | -1.0 | 1.1 | · | 56.6* | · | -0.6
CCC(=O)N(CC(C)C)C[C@@H]1[C@@H](c2ccccc2)[C@@H](CO)N1S(C)(=O)=O | 0.8 | · | · | 28.7* | · | ·
CC1(C(=O)Nc2ccc3c(c2)OCCO3)CN(S(C)(=O)=O)CC(=O)N1CCc1ccccc1 (stereo not drawn) | 1.3 | · | 1.1 | -1.5 | · | -1.2
N/C(=N\OC(=O)Cc1ccccc1)c1cccc(Br)c1 | 6.8 | · | 4.4 | 1.1 | -21.6 | -0.8
O=C(CN(Cc1ccccc1)C(=O)CCC(=O)Nc1nccs1)NCc1ccccc1 | 3.4 | · | -0.1 | 0.9 | 3.5 | 43.2*
COc1ccc([C@@H]2CC=C(C(=O)O)[C@H](c3ccccc3)N2S(=O)(=O)c2ccc(C)cc2)cc1OC | -5.0 | 5.5 | -0.8 | 48.8* | 2.6 | 2.8
C[C@@H]1CN([C@@H](C)CO)C(=O)Cc2cc(NS(C)(=O)=O)ccc2O[C@H]1CN(C)Cc1ccc(C(F)(F)F)cc1 | -0.8 | 5.9 | -4.5 | 20.0* | · | -1.0
O=C(N[C@@H]1CC[C@H](CCn2cc(C3(O)CCCC3)nn2)O[C@@H]1CO)C1CC1 | -0.1 | -0.3 | 30.4 | -6.7 | · | -1.2
CCOC(=O)N1CCN(C(=O)CNC(=O)c2ccc(Cl)cc2Cl)CC1 | 17.4 | 0.4 | -3.1 | -0.4 | -11.0 | -0.5
C[C@@H]1CCCCO[C@H](CN(C)C(=O)Nc2cccc3ccccc23)[C@@H](C)CN([C@H](C)CO)C(=O)c2cc(NS(=O)(=O)c3ccc(F)cc3)ccc2O1 | 2.4 | 6.1 | 3.7 | -2.1 | · | 0.6
Nc1ccc2nc(-c3ccccc3)sc2c1 | · | -1.5 | · | · | · | ·
C#CCOCCOCCOCCNc1nc(N2CCN(C(=O)[C@H](CCCCN)n3cc([C@@H](N)[C@H](C)CC)nn3)CC2)nc(N2CCN(C(=O)[C@H](CCC(=O)O)n3cc([C@@H](N)CCCCN)nn3)CC2)n1 | 10.7 | -5.6 | 2.6 | -2.3 | 3.3 | 33.6*
O=C(C[n+]1cc(-c2ccc(Cl)cc2)n2c1CCCCC2)c1ccccc1 | -51.2* | · | 3.7 | 0.4 | 19.3 | -0.9
C[C@@H]1CN([C@H](C)CO)C(=O)c2cc(N(C)C)ccc2O[C@@H]1CN(C)S(=O)(=O)c1ccccc1 | 1.6 | 1.0 | 6.0 | -1.3 | · | 1.7
CCCNC(=O)N(C)C[C@@H]1Oc2cc(C#CC3CC3)ccc2S(=O)(=O)N([C@@H](C)CO)C[C@@H]1C | -3.1 | -4.4 | 5.2 | -1.5 | · | 3.2
CNc1nc(Oc2cccc(NC(C)=O)c2)c2sccc2n1 | 8.1 | 0.4 | 4.1 | 52.7* | · | 1.2
CC(C)(C)[C@@H]1C=C(C(=O)NCc2nc3ccccc3[nH]2)O[C@H](OCc2ccc(CO)cc2)C1 | · | -6.1 | -1.6 | 13.7 | · | -0.6
CC(=O)N1CC2(C1)[C@@H](c1ccc(-c3ccc(C#N)cc3)cc1)[C@H](CO)N2C(=O)C1CC1 | -3.5 | · | -5.0 | 6.5 | · | 0.1
COC(=O)c1cn(CCOc2ccc(C)cc2)c2ccccc12 | · | -0.1 | · | · | -56.8 | ·
CCN(CC)CCn1c(N)nc2ccccc21 | 15.4 | -0.6 | 0.0 | 0.6 | -16.2 | -0.7
CCc1ccc([C@@H]2CC=C(C(=O)O)CN2S(=O)(=O)c2ccc(C)cc2)cc1 | -22.6* | -2.0 | -1.4 | ? | 25.3 | 1.3
C[C@@H]1CCCCO[C@H](CN(C)C(=O)Nc2ccccc2)[C@H](C)CN([C@H](C)CO)C(=O)c2cc(NS(=O)(=O)c3cn(C)cn3)ccc2O1 | 3.5 | -5.7 | 0.7 | -4.7 | · | 1.7
SMILES | Ecoli rRNA inh | Cneo AK release | S100A4 MyoIIA | DENV2 CPE | PfHsp90 yeast 2 | MLL AF4-AF9 inh
CCCc1cc(=O)oc2c(C)c(OC3CCCCC3=O)ccc12 (stereo not drawn) | 2.7 | 1.7 | -6.5 | 25.6* | 2.4 | -0.9
Cn1c(=O)n(Cc2ccc(Br)cc2)c2ccccc21 | -47.5* | · | -16.9 | -4.8 | · | 1.1
COc1cc(C(=O)O/N=C2/C=C(C)C(=O)C=C2C)cc(OC)c1OC | 6.7 | · | 3.4 | 3.4 | 15.6 | 0.1
COc1ccccc1-c1c(C)nn2c(-c3ccccc3)cc(C)nc12 | -21.8 | · | 0.0 | 5.3 | -8.1 | 26.5*
O=C(C[C@@H]1CC[C@H]2[C@@H](COC[C@H](O)CN2Cc2cccc(C(F)(F)F)c2)O1)NCc1ccccc1 | -9.3 | 99.7* | 6.0 | -4.9 | · | -2.2
O=C(Nc1cc(Cl)ccn1)C1(c2ccccc2)CC1(Cl)Cl (stereo not drawn) | -42.5* | -10.8 | -3.9 | ? | 1.7 | 1.7
Cn1nccc1NC(=O)Nc1ccccc1 | · | -0.9 | · | · | -13.4 | ·
COc1ccc(S(=O)(=O)N(C)C[C@H]2OCCCC[C@H](C)Oc3ccc(N(C)C)cc3C(=O)N([C@H](C)CO)C[C@@H]2C)cc1 | -0.3 | -0.9 | 1.1 | 23.3*! | · | 6.4
CCCCN1C(N)=NC[C@@H]1C(C)O (stereo partly drawn) | 9.4 | 2.1 | -1.0 | 23.0* | -36.6 | -2.8
Cc1noc(C)c1NC(=O)N(C)C[C@@H]1OCCCC[C@@H](C)Oc2ccc(NC(=O)NC3CCCCC3)cc2C(=O)N([C@@H](C)CO)C[C@H]1C | 0.8 | -1.2 | -8.0 | 75.8* | · | -13.7
Cc1noc(C)c1S(=O)(=O)N(C)C[C@H]1Oc2c(cccc2N(C)C)C(=O)N([C@@H](C)CO)C[C@H]1C | 7.6 | 0.9 | · | -9.0 | · | -1.2
CCNC(=O)[C@H]1[C@H](CO)[C@H]2Cn3c(ccc(-c4ccncc4)c3=O)[C@H]2N1Cc1ccccc1 | 3.2 | 2.2 | -1.7 | -7.4 | · | -13.0
Cc1ccc2nc(-c3ccc(NC(=S)NCC(C)(C)CN(C)C)cc3)sc2c1 | -36.5* | · | -2.2 | -1.4 | -55.1 | 3.8
O=C1NC(=Nc2ccc(O)cc2)S/C1=C\C=C\c1ccco1 | -24.2* | · | -3.9 | 4.2 | -8.9 | -11.1
O=C(NC1CCCCC1)N[C@@H]1C=C[C@H](CC(=O)N2CCOCC2)O[C@H]1CO | 1.1 | 0.9 | -5.0 | -7.3 | · | -0.5

Screens as filed in PubChem.
